# Source: ChEMBL document CHEMBL4765423, “Antikinetoplastid SAR study in 3-nitroimidazopyridine series: Identification of a novel non-genotoxic and potent anti-T. b. brucei hit-compound with improved pharmacokinetic properties” (Eur J Med Chem, 2020)
# pEC50: −log10 of the molar value.
# What was measured:
# [1] = Permeability of the compound in pH 7.4 Prisma HT buffer at 100 uM incubated for 4 hrs by PAMPA-BBB assay method
# [2] = Electrochemical behavior of the compound assessed as redox potential corrected toward normal hydrogen electrode by cyclic voltammetry
# [3] = Selectivity index, ratio of CC50 for human HepG2 cells to EC50 for antileishmanial activity against Leishmania infantum MHOM/MA/67/ITMAP-263 axenic amastigotes; format: toxicity; details: read-out: Ratio CC50/EC50
# [4] = Selectivity index, ratio of CC50 for human HepG2 cells to EC50 for Trypanosoma brucei brucei trypomastigotes AnTat 1.9; format: toxicity; details: read-out: Ratio CC50/EC50
# [5] = Selectivity index, ratio of CC50 for human HepG2 cells to EC50 for antileishmanial activity against Leishmania donovani MHOM/IN/00/DEVI promastigotes; format: toxicity; details: read-out: Ratio CC50/EC50
# [6] = Cytotoxicity against human HepG2 cells assessed as reduction in cell viability after 72 hrs by MTT assay; format: cell-based
# How it was run: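 MTT was applied at 0.5 mg/mL for 2 h, formazan was dissolved in DMSO, and absorbance read at 570 nm with a 630 nm reference. Doxorubicin was the positive control. CC50 was taken from the dose-response curve, as the mean of three experiments.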
# Leishmania donovani [7] = test: Antileishmanial activity against Leishmania donovani MHOM/IN/00/DEVI promastigotes assessed as inhibition of parasitic metabolic activity measured after 72 hrs by MTT assay; format: functional, organism-based
# How it was run: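 Log-phase promastigotes at 10⁶/mL were grown in Schneider's medium with 20% FCS at 27 °C. Compound was added from DMSO stock (final <0.5% v/v), in duplicate, for 72 h. Metabolic activity was read by MTT (4 h, 27 °C) and absorbance at 570 nm. EC50 came from non-linear dose-response regression, as the mean of ≥3 independent experiments.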
# [8] = Microsomal stability in CD-1 mouse liver microsomes assessed as half life in presence of NADP measured up to 40 mins by LC-MS analysis; format: ADME, Microsome
# How it was run: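 Compound was incubated in duplicate with female CD-1 mouse microsomes at 37 °C in 50 mM phosphate, pH 7.4. An NADP-regenerating system was present (MgCl₂ 5 mM, NADP 1 mM, G6PDH 0.4 U/mL, G6P 5 mM).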
# Leishmania infantum = test: Antileishmanial activity against Leishmania infantum MHOM/MA/67/ITMAP-263 axenic amastigotes assessed as inhibition of parasitic metabolic activity incubated for 48 hrs by steady Glow reagent based luminescence assay; format: functional, organism-based; details: MHOM/MA/67/ITMAP-263, 48 h
# How it was run: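 Luciferase-expressing promastigotes were acidified (pH 5.4, 24 h, 24 °C) and then held 24 h at 37 °C to give axenic amastigotes. These were used at 2×10⁶/mL with compound (DMSO <0.5%), in duplicate, for 48 h at 37 °C. Luciferase luminescence was read. EC50 came from non-linear regression, as the mean of three independent experiments.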
# Albumin = Albumin (Homo sapiens, UniProt P02768); test: Binding affinity to human albumin incubated for 4 hrs by LC-MS analysis; format: ADME; details: read-out: PB (converted)
# [9] = test system: Trypanosoma brucei brucei; test: Antitrypanosomal activity against bloodstream form Trypanosoma brucei brucei AnTat 1.9 trypomastigotes assessed as reduction in parasite viability incubated for 69 hrs by Alamar Blue dye based assay; format: functional, organism-based; details: AnTat 1.9, 69 h
# How it was run: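 BSF parasites were cultured in MEM/Baltz medium with 20% heat-inactivated horse serum, mercaptoethanol, L-cysteine and bathocuproine, at 37 °C and 5% CO₂. Cells were seeded at 2000 parasites/100 µL with compound from DMSO, in duplicate, for 69 h. Alamar Blue was added for 5 h and fluorescence read (ex 530/em 590 nm). EC50 came from non-linear regression over three independent experiments.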
# [10] = Aqueous solubility of compound; format: physicochemical; details: buffer
# Leishmania donovani [11] = test: Antileishmanial activity against Leishmania donovani amastigotes infected in human THP1 cells assessed as reduction in parasite infection treated with compound at 24 hrs post infection and measured after 120 hrs by Giemsa staining-based assay; format: functional, organism-based; details: THP-1
# How it was run: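 THP-1 cells were differentiated with PMA (50 ng/mL, 48 h). They were infected 10:1 with promastigotes acidified at pH 5.4, for 24 h. Compound was added (DMSO <0.5%), in duplicate, and cells were incubated 120 h at 37 °C, 5% CO₂. Cells were methanol-fixed and Giemsa-stained, and ≥200 cells were counted for % infected macrophages. IC50 came from regression, as the mean of ≥3 experiments.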
# Albumin, sequence (P02768 whole entry): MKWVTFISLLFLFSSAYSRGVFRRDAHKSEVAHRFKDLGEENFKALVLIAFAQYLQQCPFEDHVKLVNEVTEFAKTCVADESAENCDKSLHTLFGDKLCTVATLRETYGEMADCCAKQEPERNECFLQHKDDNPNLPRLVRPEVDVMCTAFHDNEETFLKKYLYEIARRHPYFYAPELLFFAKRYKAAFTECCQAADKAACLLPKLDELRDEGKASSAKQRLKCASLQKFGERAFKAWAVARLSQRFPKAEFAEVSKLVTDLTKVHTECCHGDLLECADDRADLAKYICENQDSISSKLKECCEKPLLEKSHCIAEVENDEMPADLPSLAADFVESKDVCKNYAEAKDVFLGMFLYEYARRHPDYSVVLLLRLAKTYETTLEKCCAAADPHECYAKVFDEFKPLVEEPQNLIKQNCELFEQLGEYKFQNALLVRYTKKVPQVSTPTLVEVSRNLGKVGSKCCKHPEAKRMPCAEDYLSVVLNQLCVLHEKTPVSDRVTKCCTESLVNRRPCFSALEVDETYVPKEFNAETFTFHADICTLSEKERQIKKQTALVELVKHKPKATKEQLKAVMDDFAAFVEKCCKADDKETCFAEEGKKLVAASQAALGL
SMILES,"Papp at 4 h, 100 µM [1] [nm/s]",Activity [2] [V],selectivity ratio [3],selectivity ratio [4],selectivity ratio [5],CC50 at 72 h [6] [µM],pEC50 (Leishmania donovani [7]),half-life [8] [min],pEC50 (Leishmania infantum),fraction unbound at 4 h (Albumin),pEC50 [9],solubility [10],pEC50 (Leishmania donovani [11])
Cn1c(=O)c2[nH]cnc2n(C)c1=O.O [THEOPHYLLINE],4.7,,,,,,,,,,,,
CSc1ccc(OCc2ncc([N+](=O)[O-])n2C)cc1 [FEXINIDAZOLE],,-0.83,,,,,,,,,,,
CS(=O)(=O)Cc1nc2c(Sc3ccc(Cl)cc3)cc(Cl)cn2c1[N+](=O)[O-],,,> 3,> 466,> 26,> 31.2,5.92,12,4.99,0.011,7.17,,
O=[N+]([O-])c1c(CS(=O)(=O)c2ccccc2)nc2c(Br)cc(C(F)(F)F)cn12,,-0.6,,> 3.9,> 2.5,> 15.6,5.21,,< 5.51,,5.40,,
O=[N+]([O-])c1cnc2c(Br)cc(Cl)cn12,,,1,40.5,1.7,16.2,5.03,,4.80,,6.40,,
O=[N+]([O-])c1c(CS(=O)(=O)c2cccnc2)nc2c(Br)cc(Cl)cn12,,,> 0.8,> 2500,> 78,> 62.5,6.10,27,4.11,0.13,7.60,Soluble,
O=[N+]([O-])c1c(CS(=O)(=O)c2cccnc2)nc2c(Sc3ccc(Cl)cc3)cc(Cl)cn12,,,> 39,> 26,> 62.4,> 31.2,6.30,,6.10,,5.92,,< 5.00
CSCc1nc2c(Br)cc(Cl)cn2c1[N+](=O)[O-],,,,> 7.1,,> 15.6,,,,,5.66,Insoluble,
C[C@@H]1[C@H](O)[C@@H](C)/C=C/C=C/C=C/C=C/C=C/C=C/C=C/[C@H](O[C@@H]2O[C@H](C)[C@@H](O)[C@H](N)[C@@H]2O)C[C@@H]2O[C@](O)(C[C@@H](O)C[C@@H](O)[C@H](O)CC[C@@H](O)C[C@@H](O)CC(=O)O[C@H]1C)C[C@H](O)[C@H]2C(=O)O [AMPHOTERICIN B],,,,,,,,,7.22,,,,
O=[N+]([O-])c1c(CSc2ccccc2)nc2c(Br)cc(Cl)cn12,,-0.7,> 1.8,,,> 31.2,< 4.90,,4.75,,< 4.30,,
Cc1nc2c(Br)cc(Cl)cn2c1[N+](=O)[O-],,,> 3.9,,,> 125,< 4.90,,4.49,,< 4.30,,
O=[N+]([O-])c1cnc2c(Sc3ccc(Cl)cc3)cc(Cl)cn12,,-0.74,,> 92.8,> 3.1,> 7.8,5.60,,,,7.07,Insoluble,
Cc1nc2c(Sc3ccc(Cl)cc3)cc(Cl)cn2c1[N+](=O)[O-],,-0.79,,,,> 7.8,< 4.90,,,,,,
Cc1cc(Sc2ccc(Cl)cc2)c2nc(CS(=O)(=O)c3ccccc3)c([N+](=O)[O-])n2c1,,-0.76,12.5,> 34.7,> 24,> 62.5,5.59,,5.30,,5.74,,
O=[N+]([O-])c1c(CS(=O)(=O)C2CCCCC2)nc2c(Br)cc(Cl)cn12,,,,> 31.2,> 17.3,> 15.6,6.05,,< 4.00,,6.30,,
O=[N+]([O-])c1c(CS(=O)(=O)c2ccccc2)nc2c(Br)cc(Cl)cn12,,-0.65,,,,,,12,,0.035,,,
Cc1cc(Br)c2nc(CS(=O)(=O)c3ccccc3)c([N+](=O)[O-])n2c1,,-0.76,,> 26,> 5.6,> 31.2,5.25,,< 5.51,,5.92,,
O=[N+]([O-])c1c(CSc2ccccc2)nc2c(Sc3ccc(Cl)cc3)cc(Cl)cn12,,-0.72,,,> 2.1,> 15.6,5.13,,,,< 4.30,,
O=[N+]([O-])c1c(CS(=O)(=O)C2CCCCC2)nc2c(Sc3ccc(Cl)cc3)cc(Cl)cn12,,,> 19.5,> 20.8,> 16.4,> 31.2,5.72,,5.80,,5.82,,< 5.00
O=[N+]([O-])c1c(CS(=O)(=O)c2ccccc2)nc2c([Se]c3ccc(Cl)cc3)cc(Cl)cn12,,,> 8.7,> 26,> 11.1,> 7.8,6.15,,6.05,,6.52,Insoluble,
O=[N+]([O-])c1c(CO)nc2c(Sc3ccc(Cl)cc3)cc(Cl)cn12,,,> 2,,> 3.9,> 15.6,5.40,,5.10,,< 4.30,,
O=[N+]([O-])c1c(CS(=O)(=O)c2ccccc2)nc2c(Sc3ccc(Cl)cc3)cc(C(F)(F)F)cn12,,-0.58,,> 45.9,> 4.1,> 7.8,5.72,,,,6.77,,
O=[N+]([O-])c1c(CS(=O)(=O)c2ccccc2)nc2c(Nc3ccccc3)cc(Cl)cn12,,-0.69,,,,> 3.9,,,,,,Insoluble,
CC1CS(=O)(=O)CCN1/N=C/c1ccc([N+](=O)[O-])o1 (stereo unspecified) [NIFURTIMOX],,-0.61,,,,,,,,,,,
COc1ccc(Nc2cc(Cl)cn3c([N+](=O)[O-])c(CS(=O)(=O)c4ccccc4)nc23)cc1,,,,,,> 3.9,,,,,,Insoluble,
O=[N+]([O-])c1c(CS(=O)(=O)c2ccccc2)nc2c(Nc3ccc(Cl)cc3)cc(Cl)cn12,,,,,,> 3.9,,,,,,Insoluble,
C[S+]([O-])Cc1nc2c(Br)cc(Cl)cn2c1[N+](=O)[O-] (stereo unspecified),,,,2570,,51.4,,,,,7.70,,
O=[N+]([O-])c1c(CO)nc2c(Br)cc(Cl)cn12,,,> 5.4,,,> 125,< 4.90,,4.33,,< 4.30,,
CS(=O)(=O)Cc1nc2c(Br)cc(Cl)cn2c1N,,,,,,> 125,< 4.90,,< 4.00,,5.14,,
